In ChEMBL document CHEMBL1137746, “New insights into the antioxidant activity of hydroxycinnamic acids: Synthesis and physicochemical characterization of novel halogenated derivatives” (Eur J Med Chem, 2009):

Key:
[1] = Octanol-water partition coefficient, log P of the compound
[2] = ABTS radical scavenging activity assessed as Trolox equivalent antioxidant capacity at 50 uM by spectrophotometric analysis; type: physicochemical
Procedure, shortened: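 ABTS•+ generated from 7 mM ABTS in water with 2.45 mM potassium persulfate, kept dark at room temperature 12–16 h. Ethanolic compound solutions added to 180 µL radical solution; absorbance followed over 20 min. Blank control set as 100% radical. Triplicate. TE = (A_control − A_test)/(A_control − A_trolox); Trolox reference.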

[3] = DPPH radical scavenging activity assessed as Trolox equivalent antioxidant capacity at 50 uM after 40 mins; type: functional
Procedure, shortened: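 DPPH in ethanol; decrease in absorbance at 517 nm measured. Blank was ethanol; control was DPPH solution in ethanol. Triplicate. Trolox used as reference; TE = (A_control − A_test)/(A_control − A_trolox), A_control being DPPH solution without sample.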

**Q.** For `O=C(O)/C=C/c1cc(O)c(O)c(Br)c1`, which logP [1] is on record?
**A.** 1.98

**Q.** And the Activity [2]?
**A.** 2.496

**Q.** And the Activity [3]?
**A.** 1.01

**Q.** With `COc1cc(/C=C/C(=O)O)ccc1O` [FERULATE] as the molecule, how does the logP [1] read?
**A.** 1.42

**Q.** What about the Activity [2] of the same molecule?
**A.** 2.534

**Q.** What about the Activity [3] of the same molecule?
**A.** 0.781

**Q.** What does the source list for `O=C(O)/C=C/c1ccc(O)c(O)c1` [CAFFEIC ACID]?
**A.** Activity [2]: 2.538; Activity [3]: 0.978

**Q.** What does the source list for `COc1cc(/C=C/C(=O)O)cc(Br)c1O`?
**A.** logP [1]: 2.25; Activity [2]: 2.554; Activity [3]: 0.808

**Q.** Which Activity [2] does the source give for `COc1cc(/C=C/C(=O)O)cc(OC)c1O` [SINAPINATE] here?
**A.** 2.538

**Q.** And the Activity [3]?
**A.** 0.862

**Q.** Which logP [1] does the source give for `CCOC(=O)/C=C/c1cc(O)c(O)c(Br)c1` here?
**A.** 2.58

**Q.** What about the Activity [2] of the same molecule?
**A.** 2.527

**Q.** And the Activity [3]?
**A.** 0.938

**Q.** With `CCOC(=O)/C=C/c1ccc(O)c(OC)c1` [ETHYL FERULATE] as the molecule, how does the logP [1] read?
**A.** 2.02

**Q.** What about the Activity [2] of the same molecule?
**A.** 2.538

**Q.** And the Activity [3]?
**A.** 0.593

**Q.** Which results are given for `CCOC(=O)/C=C/c1cc(Br)c(O)c(OC)c1`?
**A.** logP [1]: 2.85; Activity [2]: 2.558; Activity [3]: 0.558

**Q.** What does the source list for `CCOC(=O)/C=C/c1ccc(O)c(O)c1` [ETHYL CAFFEATE]?
**A.** logP [1]: 1.75; Activity [2]: 2.558; Activity [3]: 0.877
